SK-BR-3 tox 24h – SK-BR-3 proliferation inhibitors | SK-BR-3 viability, CellTiter-Glo ATP luminescence, 24 h; stronger effect = lower value | viability, % at 10 µM | 41,000 tested, 0.47% active | AID 847;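 active means viability at or below the median of all test compounds minus 3 SD, in both replicates if run twice, cut at about 45% in these data; inconclusive means duplicate replicates that disagree with each other; inactive means viability above that cutoff in every replicate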
Her2 expr inh – inhibitors of human Her2 kinase expression; P04626; SKBR-3 HER2 protein level, AlphaScreen, 18-24 h; stronger effect = lower value; HER2 level % of control, % at 10 µM; 65,000 tested, 0.69% active; AID 645;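 active means HER2 level under 5% of the carrier-only control; inconclusive means no clear call, values can overlap the other calls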
Target sequence (P04626 whole entry, looked up): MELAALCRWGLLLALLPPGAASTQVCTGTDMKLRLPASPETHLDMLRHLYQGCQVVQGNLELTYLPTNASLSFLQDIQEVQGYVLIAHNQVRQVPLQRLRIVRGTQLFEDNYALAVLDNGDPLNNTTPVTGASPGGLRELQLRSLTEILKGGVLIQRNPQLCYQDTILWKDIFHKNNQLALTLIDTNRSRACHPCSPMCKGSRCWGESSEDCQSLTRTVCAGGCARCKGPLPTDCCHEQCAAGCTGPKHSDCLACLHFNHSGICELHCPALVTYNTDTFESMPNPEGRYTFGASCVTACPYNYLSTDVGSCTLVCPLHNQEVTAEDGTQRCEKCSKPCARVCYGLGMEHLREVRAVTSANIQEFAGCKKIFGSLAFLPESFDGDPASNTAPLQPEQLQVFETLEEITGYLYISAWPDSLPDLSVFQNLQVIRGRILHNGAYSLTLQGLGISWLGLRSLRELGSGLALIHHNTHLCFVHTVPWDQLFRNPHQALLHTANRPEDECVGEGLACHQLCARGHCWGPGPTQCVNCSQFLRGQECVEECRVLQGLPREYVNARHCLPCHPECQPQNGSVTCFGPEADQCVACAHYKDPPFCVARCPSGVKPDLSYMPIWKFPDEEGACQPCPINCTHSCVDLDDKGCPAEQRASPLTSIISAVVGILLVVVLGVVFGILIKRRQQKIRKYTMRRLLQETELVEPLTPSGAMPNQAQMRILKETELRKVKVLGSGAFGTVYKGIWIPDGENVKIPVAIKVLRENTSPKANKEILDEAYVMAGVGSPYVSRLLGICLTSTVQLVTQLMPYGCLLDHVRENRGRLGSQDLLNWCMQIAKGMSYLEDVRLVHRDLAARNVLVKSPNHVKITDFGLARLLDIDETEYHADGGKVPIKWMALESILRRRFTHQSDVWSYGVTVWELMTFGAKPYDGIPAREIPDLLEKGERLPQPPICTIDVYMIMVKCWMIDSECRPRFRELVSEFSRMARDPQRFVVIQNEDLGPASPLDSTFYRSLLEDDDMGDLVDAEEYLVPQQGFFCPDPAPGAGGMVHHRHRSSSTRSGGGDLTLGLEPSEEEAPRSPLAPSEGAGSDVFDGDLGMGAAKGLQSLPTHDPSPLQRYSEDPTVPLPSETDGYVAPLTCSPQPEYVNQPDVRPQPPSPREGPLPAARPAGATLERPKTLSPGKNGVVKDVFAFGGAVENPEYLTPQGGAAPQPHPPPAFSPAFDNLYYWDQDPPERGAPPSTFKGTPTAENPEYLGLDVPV
Jurkat tox 60K – reduces viability or proliferation of Jurkat cells. Jurkat E6.1 viability, ATP luminescence, 48 h. inhibition, % at 4 µM. 56,000 tested, 1.2% active;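 active means inhibition above the mean inhibition of all tested compounds plus 3 SD, cut at about 28% in these data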
HEK293 NFkB inh – lowers PMA/ionomycin-induced NF-kB signal in HEK293 cells; HEK-293 NF-kB luciferase reporter, luminescence; inhibition, % at 3 µM; 62,000 tested, 0.21% active;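 active means inhibition above the mean of all tested compounds plus 3 SD, cut at about 40% in these data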
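System – HEK-293 cells with stable firefly luciferase reporter driven by four HIV NF-kB elements · Doses – one dose, 3 µM · Schedule – 1 h compound pre-incubation, 16 h PMA/ionomycin at 37 °C · Technique – luminescence from luciferase substrate reagent · Measure – percent inhibition normalized per plate to DMSO and reference-inhibitor controls · Replicates – tested once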
Numbers stand for hits; n = inactive; u = inconclusive; x = no result given. Most compounds without a hit are left out; they make up all but 2% or so of the library.

SMILES	SK-BR-3 tox 24h	Her2 expr inh	Jurkat tox 60K	HEK293 NFkB inh
CS(=O)(=O)N1CCc2cc(S(=O)(=O)Nc3ccc4c(c3)OCCO4)ccc21	x	n	27.7	n
Fc1ccc(-c2nc3n(n2)Cc2ccccc2-3)cc1	n	n	n	n
Cn1c(Cn2c(=O)sc3ccccc32)nnc1SCC(=O)N1CCOCC1	x	n	n	n
CCOc1ccc(-c2noc(CCC(=O)NC)n2)cc1OCC	n	n	n	n
Clc1ccc(C2=Nn3c(nnc3-c3n[nH]c4c3CCC4)SC2)cc1	n	n	91.9	n
CN(C)c1ccc2c(c1)OC(N)=C(C#N)C2c1cccc(F)c1 (stereo unspecified)	x	n	86	44
COCCOC(=O)c1[nH]c2c(c1C)C(=O)CC(c1ccc(F)cc1)C2 (stereo unspecified)	x	n	75.4	n
COc1ccc(N2C(=O)C3CCCN3C2c2cccc(F)c2)cc1Cl (stereo unspecified)	n	n	n	n
c1ccc(Cc2nn3c(COc4ccccc4)nnc3s2)cc1	n	-20.9	n	n
Cc1ccccc1NS(=O)(=O)c1ccc(OCC(=O)NCc2ccco2)cc1	n	n	n	n
Cc1cc(C)cc(NC2=NC3(CCCCC3)N=C(N)N2)c1	x	n	65.5	n
Cc1onc(-c2ccccc2Cl)c1C(=O)Nc1cccnc1	x	n	n	n
NC(=O)SCC(=O)Nc1cccc(Cl)c1	x	n	n	n
N#C/C(C(N)=O)=c1/ccc2c(c1)N1C3=C(CCCC3)CC3CCCCC31N=2 (stereo unspecified)	n	-29	n	n
Cn1c(C(O)c2ccccc2)nc(Cl)c1Cl (stereo unspecified)	x	n	n	n
Cn1cc(C(=O)NCN2CCCCC2)c2ccccc21	n	n	x	x
N#Cc1c(N2CCOCC2)nc(N2CCCCC2)c2c1CCN(C1CCCCC1)C2	n	n	x	x
CCOc1ccccc1NS(=O)(=O)c1ccc(Br)s1	n	n	n	n
COC(=O)CSc1cc(SCC(=O)OC)c(C#N)c(SCC(=O)OC)c1	n	2.9	n	n
O=C(Nc1cccc2nsnc12)C1CC(=O)N(c2ccccc2)C1 (stereo unspecified)	42	n	n	n
CCCCCCn1c(N2CCC(C(N)=O)CC2)nc2c1c(=O)n(C)c(=O)n2C	n	n	n	n
CCN1CCN(Cc2c(C)[nH]c3ccc(OC)cc3c2=O)CC1	x	x	x	n
COc1ccc(OC)c(C(=O)C2COC(=O)C2)c1 (stereo unspecified)	n	n	n	n
Brc1ccc(C2=Nn3c(nnc3-c3n[nH]c4c3CCC4)SC2)cc1	n	n	78.9	n
c1ccc2c(CCNc3ncnc4nc[nH]c34)c[nH]c2c1	x	n	87.6	n
SMILES	SK-BR-3 tox 24h	Her2 expr inh	Jurkat tox 60K	HEK293 NFkB inh
COC(=O)/C(=C1/Oc2cc(C)oc(=O)c2S1)C(F)(F)F	38.2	-14.7	x	x
Cc1ccc(-c2nnc3n2N=C(c2ccc(Br)cc2)CS3)cc1	x	n	n	n
CCOC(=O)CC(N)c1ccc2c(c1)OCO2 (stereo unspecified)	n	-21.0	n	n
COc1ccc(O)c(/C=c2/sc3nc4cc(C)c(C)cc4n3c2=O)c1	n	n	n	n
Nc1c(C(=O)Nc2ccc3c(c2)OCCO3)nnn1CCc1ccccc1	x	n	80.5	n
O=C(NC1CCCCC1)N1CCC(c2nc(-c3ccc(S(=O)(=O)N4CCCC4)cc3)no2)CC1	n	n	n	n
CCOC(=O)N1CCN(c2c(F)cc3[nH]c(=S)[nH]c3c2Br)CC1	n	n	85	n
CCCS(=O)(=O)c1nnnn1-c1cccc(OC)c1	u	-21.7	101.3	n
COCCOC(=O)c1[nH]c2c(c1C)C(=O)CC(c1ccccc1)C2 (stereo unspecified)	x	n	x	n
O=C(N1CCN(c2ccccn2)CC1)N1c2ccccc2Sc2ccccc21	n	n	69.3	n
CC(=O)c1ccc(N2CCN(C(=O)C3CCN(S(=O)(=O)Cc4ccccc4)CC3)CC2)cc1	x	n	n	n
Cc1c(N=Cc2cc3c(cc2Cl)OCO3)c(=O)n(-c2ccccc2)n1C	x	n	n	n
O=C(CCn1nnc(-c2cccs2)n1)NC1CCCCC1	n	n	n	n
COc1ccc2c(c1)OC13CCN(C)CC1C2C(C(=O)c1ccc(F)cc1)C(=O)N3 (stereo unspecified)	x	n	n	n
O=C1C2ON(c3ccccc3)C(c3cccnc3)C2C(=O)N1c1ccc(Cl)c(Cl)c1 (stereo unspecified)	n	-18.3	x	x
CCN(CC(=O)NC1CCCCCC1)S(=O)(=O)c1ccccc1	n	-28	n	n
CCCc1nnc(NC(=O)C2CCCO2)s1 (stereo unspecified)	n	n	n	n
Cc1cc(C(=O)Cn2nnc3ccccc3c2=O)c(C)n1Cc1cccs1	x	n	n	n
O=C(CCNc1ccc(F)c(Cl)c1)c1ccco1	x	n	65.3	n
Oc1ccc(Cl)cc1CNc1ccc(Br)cn1	n	n	56	n
O=C(O)c1ccccc1NCN1C(=O)C2CC=C(Cl)CC2C1=O (stereo unspecified)	n	-22.0	n	n
O=C1C2CCCN2C(c2ccc(F)cc2)N1c1ccc(Cl)cc1 (stereo unspecified)	x	n	n	n
CN(C)C(=O)CCc1nc(-c2ccc(C(C)(C)C)cc2)no1	n	n	n	n
Cc1ccc(Nc2cc(C)nn2-c2nc(C)cc(C)n2)cc1	x	n	n	n
COCCCN1C(=O)c2[nH]nc(-c3ccccc3O)c2C1c1cccc(Cl)c1 (stereo unspecified)	n	n	90.5	n
SMILES	SK-BR-3 tox 24h	Her2 expr inh	Jurkat tox 60K	HEK293 NFkB inh
O=C(c1cc2c(s1)CCCC2)N1CCN(Cc2ccc3c(c2)OCO3)CC1	x	n	n	n
COC(=O)CC1=C(C(=O)OC)C(c2cccs2)C(C#N)=C(N)O1 (stereo unspecified)	x	n	n	n
CCOc1ccc(S(=O)(=O)NCCC(=O)OC(C)C(=O)N2CCc3ccccc32)cc1 (stereo unspecified)	x	n	n	n
CCOc1cc(C(=O)Nc2cnccn2)cc(OCC)c1OCC	n	n	51.3	n
Cn1cnc2c1c(=O)[nH]c(=O)n2C	n	-17.8	x	x
COc1ccc(-c2noc(C3CCCN(C(=O)c4ccccc4OC)C3)n2)cc1OC (stereo unspecified)	n	n	n	n
CCOc1ccc(-c2cc(C(=O)N3CCN(C)CC3)c3ccccc3n2)cc1	x	n	n	n
Cc1c(C(=O)O)[nH]c2c1C(=O)CC(c1ccccc1)C2 (stereo unspecified)	x	n	x	n
O=C(c1ccco1)N1CCN(C(=O)N2c3ccccc3Sc3ccccc32)CC1	n	n	98.5	n
O=C(NCC(=O)N(c1cccc(F)c1)C(C(=O)NCC1CCCO1)c1ccccc1)c1ccco1 (stereo unspecified)	n	n	n	n
CN(C)S(=O)(=O)c1ccc(N2CCN(S(=O)(=O)c3ccc(F)cc3)CC2)c(Cl)c1	n	n	34.2	n
COc1ccccc1Cn1c2nc3ccccc3nc2c2c(=O)n(CC(C)C)cnc21	n	n	x	x
CC(C)C(=O)Nc1ccc(C(=O)NCc2cccnc2)cc1	n	n	82	n
Cc1cccc(OCC(=O)Nc2ccc3c(c2)OCCO3)c1	x	n	n	n
COc1cc(C2Nc3ccc4ncccc4c3C3=C2C(=O)CCC3)cc(OC)c1O (stereo unspecified)	n	n	71.1	n
CN1CCN(c2nc(-c3cccnc3)nc3ccccc23)CC1	x	n	n	n
CCN(CC(=O)Nc1c(C(=O)OC)[nH]c2ccc(C)cc12)c1ccc2c(c1)OCO2	n	n	n	n
